# In the library only some 2.5% were active in any assay of this set; here they are far more common.
# MBD2 inh: inhibitors of MBD2 binding to methylated DNA, primary screen, biochemical, TR-FRET, DNA-binding domain, human | Methyl-CpG-binding domain protein 2 (Homo sapiens), Q9UBB5 | MBD2 binding to methylated oligonucleotide | inhibition, % at 4.4 µM | actives 0.31% (n = 370,000) | AID 686964, 2013; in the data active = inhibition above about 13%
# DNMT1 inh: human DNMT1 methyltransferase inhibitors, primary screen, biochemical, molecular beacon, fluorescence, HinP1I cleavage, uHTS; actives 0.83% (n = 360,000); AID 588458, 2011; DNA (cytosine-5)-methyltransferase 1 (Homo sapiens), P26358; inhibition (reported as % activation of signal), % at 10 µM; in the data active = inhibition above about 50%
# UHRF1 MBD2 ctr: UHRF1 methylated DNA binding inhibitors, primary screen, counter-screen for MBD2 inhibitor project, biochemical, TR-FRET, human UHRF1, single concentration; UHRF1 binding to methylated oligo; inhibition, % at 4.4 µM; AID 687016, 2013; actives 0.75% (n = 370,000); in the data active = inhibition above about 21%;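 also: UHRF1 SRA domain binding a hemimethylated CpG hairpin DNA probe; 0% = median of test compound wells and 100% = reference inhibitor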
# SUMO1-SIM PPI: modulators of SUMO1 protein-protein interactions, primary screen, biochemical, uHTS. AID 602429, 2012. SUMO1 binding to a labelled peptide, TR-FRET, 1 h. inhibition, % at 20 µM. Small ubiquitin-related modifier 1 (Homo sapiens), P63165. actives 0.33% (n = 360,000)
# DSG3 Ab inh: inhibitors of pemphigus antibody binding to DSG3, primary screen, biochemical, bead-based, flow cytometry, scFv-GFP. AID 588358, 2011. DSG3-coupled beads, scFv-anti-DSG3-GFP binding; stronger effect = lower value. binding (percent of control), % at 10 µM. Desmoglein-3 (Homo sapiens), P32926. actives 0.48% (n = 310,000);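 active = binding more than 3 SD below its plate's average and above zero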;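 also: hits lower antibody fragment binding to DSG3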
# NS3 helicase inh: inhibitors of HCV NS3 helicase, primary screen, biochemical, Cy5 molecular beacon fluorescence; Hepatitis C virus NS3 helicase; NS3 helicase DNA unwinding; inhibition, % at 10.9 µM; actives 0.56% (n = 290,000);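 active = inhibition above the mean of all tested compounds plus 3 SD, set per campaign, cut at about 35% in these data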;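 also: 0% = DMSO wells and 100% = thioflavine S control wells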
#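 Measured by: Cy5 fluorescence, 0 and 60 min reads / Assay system: NS3 helicase fragment of HCV / Control set: low DMSO, high thioflavine S at 110 µM / Times: 1 h reaction at 25 °C, ATP-initiated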
# NS3 hel confirm: HCV NS3 helicase inhibitors, retest, confirmation, biochemical, Cy5 molecular beacon fluorescence, triplicate; shares compounds with NS3 helicase inh; NS3 helicase DNA unwinding; inhibition, % at 10.9 µM; actives 31% (n = 1,600);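 active = inhibition above the mean of all tested compounds plus 3 SD, cutoff set per campaign, cut at about 36% in these data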
# FID counter trip: compounds displacing fluorescent DNA intercalator, artefact control for HCV NS3 helicase inhibitor project, biochemical, FID fluorescence, triplicate | shares compounds with NS3 helicase inh | DNA fluorescent intercalator displacement | inhibition, % at 7.9 µM | actives 4% (n = 1,600) | AID 1945, 2009;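 also: 0% = vehicle and 100% = reference compound; higher means more displacement of ethidium bromide from the DNA hairpin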
# Beacon interf DR: spectral interference with molecular beacon fluorescence, dose response, artefact control for DNMT1 inhibitor project, biochemical, fluorescent molecular beacon. shares compounds with DNMT1 inh. spectral interference counter-screen. IC50, µM. 200 tested, under 10 active; call rule not given here
# DNMT1 confirm: DNMT1 methyltransferase inhibitor retest, confirmation, biochemical, molecular beacon, fluorescence, single concentration | shares compounds with DNMT1 inh | DNMT1 molecular beacon HinP1I cleavage | inhibition, % at 10 µM | actives 8% (n = 2,300) | AID 602385, 2012;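 active = average inhibition of at least 30% in the single-concentration confirmation test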
# DNMT1 interf: beacon fluorescence artifact counter-screen; shares compounds with DNMT1 inh; actives 1% (n = 2,300); DNMT1 molecular beacon spectral interference counterscreen, fluorescence 485/520; activation (fluorescence interference), % at 10 µM;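 active = activation of at least 30% at 10 µM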;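 also: DNMT1 catalytic domain with a HinP1I cleavage step and a FAM/dabcyl DNA beacon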
# UHRF1 ctr MBD2: UHRF1 methylated DNA binding inhibitors, counter-screen for MBD2 inhibitor project, biochemical, TR-FRET, human UHRF1; UHRF1 binding to methylated oligonucleotide; inhibition, % at 4.4 µM; shares compounds with MBD2 inh; actives 25% (n = 1,000); in the data active = inhibition above about 21%;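 also: UHRF1 SRA domain binding a labeled hemimethylated CpG hairpin DNA; 0% = vehicle only and 100% = reference inhibitor with vehicle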
# MBD2 DBD conf: inhibitors of MBD2 binding to methylated DNA, confirmation, biochemical, TR-FRET, DNA-binding domain, human; actives 26% (n = 1,000); inhibition, % at 4.4 µM; shares compounds with MBD2 inh; TR-FRET MBD2-DBD binding to methylated oligonucleotide; in the data active = inhibition above about 14%
# * = called active by the depositor; . = no result shown. Rule as the data show it, unless noted: active = inhibition above about 37%; inactive = the rest.
SMILES,MBD2 inh,DNMT1 inh,UHRF1 MBD2 ctr,SUMO1-SIM PPI,DSG3 Ab inh,NS3 helicase inh,NS3 hel confirm,FID counter trip,DNMT1 confirm,DNMT1 interf,others
C[C@]12CCC3C(CC[C@H]4C[C@H](O)CC[C@]34C)C1[C@@H](O)C[C@@H]2O (stereo partly specified),1,-1,2,-2,117,.,.,.,.,.,
Cn1cccc1/C=C1/C(=O)NC(=S)N(Cc2ccc(F)cc2)C1=O,2,91*,-2,64*,70*,45*,78*,18,105*,-5,Beacon interf DR=>99
CCN(CC)c1ccc(/C=C2\C(=O)NC(=O)N(Cc3ccco3)C2=O)cc1,8,39,66*,5,165,17,.,.,.,.,
CC(C)c1ccc(N2C(=O)NC(=O)/C(=C/C=C/c3ccco3)C2=O)cc1,0,86*,2,12,97,23,.,.,10,5,
Cc1ccc(N2C(=O)NC(=O)/C(=C\c3cn(CC(=O)O)c4ccccc34)C2=O)cc1,-6,6,0,-2,120,-7,.,.,.,.,
CCCCN1C(=O)/C(=C/C=C/c2ccco2)C(=O)NC1=S,29*,107*,83*,24,82,62*,57*,24,23,-3,Beacon interf DR=>99;UHRF1 ctr MBD2=48*;MBD2 DBD conf=19*
COc1ccc(CNC(=O)CCC(=O)N2C[C@H]3C[C@H](C2)c2cccc(=O)n2C3)cc1OC,3,-2,1,0,.,0,.,.,.,.,
CCC(C)N1C(=O)/C(=C/c2ccc3c(c2)CCN3CCCCl)C(=O)NC1=S (stereo unspecified),5,85*,-3,-1,137,22,.,.,12,-3,
CCOc1cccc(N2C(=O)CC(=O)NC2=O)c1,4,-1,16,-3,100,59*,-22,3,.,.,
COc1ccc(-n2nnnc2C(C2CC2)N2CCC3(CC2)C(=O)NCN3c2ccccc2)cc1 (stereo unspecified),0,-5,3,5,.,.,.,.,.,.,
O=S(=O)(c1ccccc1)N1CN2CCN(C2)C1,1,3,-3,4,109,-3,.,.,.,.,
CC(C)CN1CCN(Cc2cccc3c2OCO3)CC1CCO (stereo unspecified),-4,1,8,2,109,-9,.,.,.,.,
COc1ccc(CN2C(=O)NC(=O)/C(=C/c3ccoc3)C2=O)cc1,8,101*,21*,32,107,54*,17,15,11,-1,
O=C1CCN(C(=O)C(Cl)Cl)N1,-2,0,8,-2,99,-1,.,.,.,.,
O=c1[nH]c(=S)n(-c2ccc(Br)cc2)c(O)c1C=Nc1ccc(N2CCOCC2)cc1,-2,-14,-2,-16,104,37*,11,-14,.,.,
O=C1NC(=O)C(=Cc2ccc(-c3cc(Cl)ccc3[N+](=O)[O-])o2)C(=O)N1,-4,78*,-6,11,112,14,.,.,2,-3,
CCOC(=O)c1c(N)n(CCN2CCCCC2)c2nc3ccccc3nc12,-3,-7,-5,-6,103,1,.,.,.,.,
O=C(O)c1ccc2c(c1)C1C(Cl)C(Sc3ccccc3[N+](=O)[O-])CC1C(c1cccc([N+](=O)[O-])c1)N2 (stereo unspecified),.,71*,.,46*,94,31,.,.,.,.,
Cc1cc(C)cc(-n2c(O)c(C=Nc3ccc(N4CCOCC4)cc3)c(=O)[nH]c2=S)c1,-7,-7,-7,-17,150,15,.,.,.,.,
O=C1NC(=O)N(Cc2ccco2)C(=O)/C1=C/c1cccn1CCOc1ccccc1Cl,12,69*,50*,20,92,43*,2,-1,22,0,
O=Cc1c(C(=O)O)n(Cc2ccc(Cl)cc2)c2ccccc12,4,95*,-1,10,107,32,.,.,15,1,
Cc1cc(C)cc(N2C(=O)NC(=O)/C(=C\C=C\c3ccco3)C2=O)c1,0,74*,15,4,94,54*,24,6,2,-3,
Cn1cccc1/C=C1/C(=O)NC(=O)N(Cc2ccccc2)C1=O,-4,4,-4,0,103,18,.,.,.,.,
O=Cc1cn(Cc2ccccc2[N+](=O)[O-])c2ccccc12,-1,-2,-3,-14,86,5,.,.,.,.,
COC(=O)C1=C(c2cc3ccccc3s2)C[C@@H]2CC[C@H]1N2C(=O)N1CCC(C)CC1,4,-3,-1,1,108,.,.,.,.,.,
COc1ccc(-n2c(O)c(/C=C3\C=Nc4ccc(Br)cc43)c(=O)[nH]c2=O)c(OC)c1,28*,12,-2,8,98,20,.,.,.,.,UHRF1 ctr MBD2=8;MBD2 DBD conf=2
N#Cc1ccc(NC(=S)N2Cc3ccccc3-n3nncc3C2)cc1,-1,0,0,5,98,.,.,.,.,.,
